Experimental findings from the M2OR odorant receptor database are described below.

Common to all, as to conditions: stereoisomer not certain
The target of one assay is T1, OR2M4 (Homo sapiens) (UniProt Q96R27).
T1 sequence (whole entry): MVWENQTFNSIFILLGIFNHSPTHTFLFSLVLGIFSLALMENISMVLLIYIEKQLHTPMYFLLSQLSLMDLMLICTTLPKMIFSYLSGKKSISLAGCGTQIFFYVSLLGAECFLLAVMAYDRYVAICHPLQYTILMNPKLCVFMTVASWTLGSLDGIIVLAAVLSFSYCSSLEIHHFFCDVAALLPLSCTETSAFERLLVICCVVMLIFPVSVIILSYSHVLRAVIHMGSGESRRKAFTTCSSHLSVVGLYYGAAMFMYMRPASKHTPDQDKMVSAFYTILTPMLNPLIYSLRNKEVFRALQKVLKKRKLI
An outline of the steps: (§1)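 Assay methods differ from source to source, frequently being transient luciferase assays in mammalian cell lines. For each receptor–molecule pair, the label responsive (active) applies when the original authors judged the measured signal statistically different from baseline, and non-responsive (inactive) applies otherwise.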

A further assay concerns the target T2, OR2M5 (Homo sapiens) (UniProt A3KFT3).
T2 sequence (whole entry): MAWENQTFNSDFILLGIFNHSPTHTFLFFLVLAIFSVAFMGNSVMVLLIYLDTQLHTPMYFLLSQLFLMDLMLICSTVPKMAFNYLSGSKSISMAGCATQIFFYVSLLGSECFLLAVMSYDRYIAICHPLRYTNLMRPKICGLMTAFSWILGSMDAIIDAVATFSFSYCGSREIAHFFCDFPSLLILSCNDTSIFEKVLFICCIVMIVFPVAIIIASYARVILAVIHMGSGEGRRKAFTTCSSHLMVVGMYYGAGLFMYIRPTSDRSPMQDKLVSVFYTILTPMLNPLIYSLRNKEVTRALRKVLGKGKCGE
An outline of the steps: as §1

The next assay concerns T3, OR2M5 D11G.
T3 sequence (whole entry): T2 sequence (whole entry) with D11G
An outline of the steps:
as §1

The subject of another assay is OR2M3 D11N. In short, it runs like this:
as §1

The next assay deals with OR2M3 I13L A33G M144T. In short, it runs like this:
as §1

The subject of another assay is OR2M3 I13L A33G R266H. An outline of the steps: as §1
In the next assay the test system is OR2M3 I13L A33G. In short, it runs like this: as §1
In another assay the test system is OR2M3 I13L M144T. An outline of the steps:
as §1

Another assay relates to OR2M3 I13L. In short, it runs like this: as §1
The next assay relates to OR2M3 I198V. In short, it runs like this:
as §1

In a further assay the test system is OR2M3 I289N. An outline of the steps:
as §1

The test system of a further assay is OR2M3 L63F. In short, it runs like this:
as §1

The subject of a further assay is OR2M3 M144T. In short, it runs like this:
as §1

The next assay deals with OR2M3 M302T. In short, it runs like this: as §1
The next assay concerns OR2M3 R266H. An outline of the steps:
as §1

Another assay has as its system OR2M3 R293S. An outline of the steps:
as §1

In the next assay the test system is OR2M3 V78I. An outline of the steps:
as §1

For another assay, the system named is OR2M3 Y259H. An outline of the steps:
as §1

The test system of a further assay is OR2M5 A156G. An outline of the steps: as §1
A further assay has as its system OR2M5 A160V. An outline of the steps: as §1

Changes are numbered by the printed parent chain.

Chain of OR2M3 D11N (as listed by the source, stated change not applied): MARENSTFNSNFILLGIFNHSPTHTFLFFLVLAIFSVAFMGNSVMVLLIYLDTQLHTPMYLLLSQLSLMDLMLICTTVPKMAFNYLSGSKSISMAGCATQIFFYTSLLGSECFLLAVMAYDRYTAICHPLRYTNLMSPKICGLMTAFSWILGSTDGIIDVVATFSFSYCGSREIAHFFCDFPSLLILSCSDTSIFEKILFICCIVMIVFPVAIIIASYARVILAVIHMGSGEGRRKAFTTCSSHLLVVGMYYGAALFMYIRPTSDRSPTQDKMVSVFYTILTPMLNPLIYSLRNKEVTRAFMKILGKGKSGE
Chain of OR2M3 L63F (as listed by the source, stated change not applied): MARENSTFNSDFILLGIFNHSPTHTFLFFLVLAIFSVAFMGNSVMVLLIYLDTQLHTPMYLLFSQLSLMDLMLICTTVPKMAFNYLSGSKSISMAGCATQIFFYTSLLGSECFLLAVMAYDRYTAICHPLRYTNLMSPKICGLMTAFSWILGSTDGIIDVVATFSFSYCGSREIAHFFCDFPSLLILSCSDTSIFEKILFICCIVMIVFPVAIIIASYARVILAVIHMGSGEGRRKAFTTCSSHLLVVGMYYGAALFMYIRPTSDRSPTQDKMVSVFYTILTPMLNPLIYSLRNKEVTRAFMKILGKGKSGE
Chain of OR2M3 M144T (as listed by the source, stated change not applied): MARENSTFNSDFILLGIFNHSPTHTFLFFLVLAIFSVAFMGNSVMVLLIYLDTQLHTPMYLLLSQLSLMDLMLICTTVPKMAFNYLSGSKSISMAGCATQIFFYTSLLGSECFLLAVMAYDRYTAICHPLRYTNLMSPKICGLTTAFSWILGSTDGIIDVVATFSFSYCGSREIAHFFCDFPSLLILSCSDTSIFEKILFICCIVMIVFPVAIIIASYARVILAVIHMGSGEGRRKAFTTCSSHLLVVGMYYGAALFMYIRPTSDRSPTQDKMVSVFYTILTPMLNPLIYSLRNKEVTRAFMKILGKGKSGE
Chain of OR2M3 V78I (as listed by the source, stated change not applied): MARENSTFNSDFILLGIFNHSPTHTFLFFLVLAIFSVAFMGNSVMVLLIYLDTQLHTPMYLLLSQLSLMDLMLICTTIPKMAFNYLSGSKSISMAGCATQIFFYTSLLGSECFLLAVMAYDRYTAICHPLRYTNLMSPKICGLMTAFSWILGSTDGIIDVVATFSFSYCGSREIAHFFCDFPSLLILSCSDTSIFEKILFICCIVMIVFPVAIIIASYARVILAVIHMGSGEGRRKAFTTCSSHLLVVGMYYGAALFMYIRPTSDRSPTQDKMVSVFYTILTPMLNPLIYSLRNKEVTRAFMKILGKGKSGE
Chain of OR2M5 A156G (as listed by the source, stated change not applied): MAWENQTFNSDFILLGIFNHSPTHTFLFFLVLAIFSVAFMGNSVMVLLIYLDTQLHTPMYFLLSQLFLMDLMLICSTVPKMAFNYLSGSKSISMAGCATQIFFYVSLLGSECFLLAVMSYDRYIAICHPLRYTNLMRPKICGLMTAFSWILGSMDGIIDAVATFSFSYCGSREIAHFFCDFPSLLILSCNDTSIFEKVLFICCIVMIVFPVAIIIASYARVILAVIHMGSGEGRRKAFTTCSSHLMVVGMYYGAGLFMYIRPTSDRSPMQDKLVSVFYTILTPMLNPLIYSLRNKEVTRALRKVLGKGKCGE
Chain of OR2M3 R266H (as listed by the source, stated change not applied): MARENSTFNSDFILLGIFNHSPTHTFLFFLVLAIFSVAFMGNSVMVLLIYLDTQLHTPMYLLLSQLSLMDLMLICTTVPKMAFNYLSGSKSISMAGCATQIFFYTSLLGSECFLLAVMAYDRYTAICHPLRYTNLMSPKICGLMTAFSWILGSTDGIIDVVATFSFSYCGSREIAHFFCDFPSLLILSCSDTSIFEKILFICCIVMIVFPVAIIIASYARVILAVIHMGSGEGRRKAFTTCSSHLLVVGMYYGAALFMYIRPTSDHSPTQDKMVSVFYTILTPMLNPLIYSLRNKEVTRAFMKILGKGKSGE
Chain of OR2M3 I198V (as listed by the source, stated change not applied): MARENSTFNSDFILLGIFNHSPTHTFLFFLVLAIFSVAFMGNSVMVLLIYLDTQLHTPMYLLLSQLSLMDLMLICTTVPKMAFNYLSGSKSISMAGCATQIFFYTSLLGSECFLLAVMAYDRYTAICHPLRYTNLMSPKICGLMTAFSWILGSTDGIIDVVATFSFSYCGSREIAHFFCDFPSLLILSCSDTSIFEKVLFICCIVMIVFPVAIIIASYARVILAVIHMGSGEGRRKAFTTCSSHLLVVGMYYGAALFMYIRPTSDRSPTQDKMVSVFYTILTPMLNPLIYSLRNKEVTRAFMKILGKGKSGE
Chain of OR2M3 R293S (as listed by the source, stated change not applied): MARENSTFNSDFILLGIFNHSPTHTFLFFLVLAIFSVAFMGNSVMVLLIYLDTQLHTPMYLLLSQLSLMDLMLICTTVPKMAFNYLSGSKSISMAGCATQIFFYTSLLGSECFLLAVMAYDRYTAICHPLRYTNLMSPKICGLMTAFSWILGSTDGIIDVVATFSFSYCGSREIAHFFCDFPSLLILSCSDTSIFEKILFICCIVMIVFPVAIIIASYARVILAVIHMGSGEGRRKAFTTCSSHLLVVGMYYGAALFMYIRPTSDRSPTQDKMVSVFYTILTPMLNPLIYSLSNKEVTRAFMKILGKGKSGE
Chain of OR2M3 I289N (as listed by the source, stated change not applied): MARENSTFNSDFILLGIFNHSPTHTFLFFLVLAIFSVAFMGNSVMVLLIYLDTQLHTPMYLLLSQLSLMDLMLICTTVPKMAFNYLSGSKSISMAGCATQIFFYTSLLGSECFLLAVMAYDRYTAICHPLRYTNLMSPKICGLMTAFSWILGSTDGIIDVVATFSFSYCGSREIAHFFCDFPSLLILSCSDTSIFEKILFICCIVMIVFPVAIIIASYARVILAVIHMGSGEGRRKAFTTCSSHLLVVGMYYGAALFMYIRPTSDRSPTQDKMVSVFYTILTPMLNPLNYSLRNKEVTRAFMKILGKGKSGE
Chain of OR2M3 I13L (as listed by the source, stated change not applied): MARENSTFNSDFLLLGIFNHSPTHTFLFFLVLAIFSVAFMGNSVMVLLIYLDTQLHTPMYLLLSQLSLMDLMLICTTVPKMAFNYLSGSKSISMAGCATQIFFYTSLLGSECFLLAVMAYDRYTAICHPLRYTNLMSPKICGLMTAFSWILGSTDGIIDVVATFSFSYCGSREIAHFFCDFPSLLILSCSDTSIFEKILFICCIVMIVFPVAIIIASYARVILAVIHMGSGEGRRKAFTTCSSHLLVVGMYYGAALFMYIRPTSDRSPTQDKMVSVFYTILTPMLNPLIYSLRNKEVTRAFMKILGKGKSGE
Chain of OR2M5 A160V (as listed by the source, stated change not applied): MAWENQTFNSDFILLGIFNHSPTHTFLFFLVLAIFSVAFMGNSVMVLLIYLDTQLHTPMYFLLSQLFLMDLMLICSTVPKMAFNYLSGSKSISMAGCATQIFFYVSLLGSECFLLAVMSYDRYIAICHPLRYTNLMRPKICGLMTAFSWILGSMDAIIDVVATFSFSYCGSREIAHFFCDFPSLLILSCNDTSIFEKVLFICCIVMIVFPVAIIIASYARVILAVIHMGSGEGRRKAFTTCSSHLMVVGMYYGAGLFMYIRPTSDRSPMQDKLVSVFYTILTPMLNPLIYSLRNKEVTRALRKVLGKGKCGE
Chain of OR2M3 Y259H (as listed by the source, stated change not applied): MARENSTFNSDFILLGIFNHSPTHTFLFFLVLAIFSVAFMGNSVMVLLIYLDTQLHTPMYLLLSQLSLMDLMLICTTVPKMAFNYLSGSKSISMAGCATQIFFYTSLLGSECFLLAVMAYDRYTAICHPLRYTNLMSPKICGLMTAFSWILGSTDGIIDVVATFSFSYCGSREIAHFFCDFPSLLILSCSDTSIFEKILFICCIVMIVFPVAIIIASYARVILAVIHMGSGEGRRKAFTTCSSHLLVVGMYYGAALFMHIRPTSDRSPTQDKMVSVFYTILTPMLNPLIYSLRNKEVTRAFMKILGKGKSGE
Chain of OR2M3 M302T (as listed by the source, stated change not applied): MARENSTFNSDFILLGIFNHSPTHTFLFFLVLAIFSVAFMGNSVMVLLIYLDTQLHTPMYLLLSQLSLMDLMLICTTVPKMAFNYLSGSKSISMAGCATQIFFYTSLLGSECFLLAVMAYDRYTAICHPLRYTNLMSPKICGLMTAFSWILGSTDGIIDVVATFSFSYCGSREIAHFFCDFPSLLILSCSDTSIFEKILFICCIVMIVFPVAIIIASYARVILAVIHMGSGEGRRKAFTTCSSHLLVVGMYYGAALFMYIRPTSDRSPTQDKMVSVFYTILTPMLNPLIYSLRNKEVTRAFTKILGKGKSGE

With `CCCCCC1COCCC1OC(C)=O` (stereo not drawn), the “odorant receptor agonist call” value with OR2M4 (Homo sapiens) was “inactive”.

`CC1=C(O)C(=O)C(C)O1` (stereo not drawn): the “odorant receptor agonist call” value with OR2M4 (Homo sapiens), with OR2M5 (Homo sapiens) and in the assay on OR2M5 D11G was “inactive” in each case.

Turning to `CCCCCC(=O)C(C)C(C)=O` (stereo not drawn), the “odorant receptor agonist call” value with OR2M4 (Homo sapiens) and in the assay with OR2M5 (Homo sapiens) was “inactive” in each case.

For `CCCCCCC=CCCC=O`, the “odorant receptor agonist call” value with OR2M4 (Homo sapiens), with OR2M5 (Homo sapiens) and in the assay on OR2M5 D11G was “inactive” each time.

With `CCC1OC(C)=C(O)C1=O` (stereo not drawn), the “odorant receptor agonist call” value with OR2M4 (Homo sapiens), in the assay with OR2M5 (Homo sapiens) and in the assay on OR2M5 D11G was “inactive” each time.

As for `CCCCCC1C(=O)CCC1CC(=O)OC` (stereo not drawn), in the assay with OR2M4 (Homo sapiens), the “odorant receptor agonist call” value was “inactive”.

As for `OCc1ccccc1`, the “odorant receptor agonist call” value with OR2M4 (Homo sapiens) is “inactive”.

`Cc1cnc(C)c(C)n1`: the “odorant receptor agonist call” value with OR2M4 (Homo sapiens), with OR2M5 (Homo sapiens) and in the assay on OR2M5 D11G was “inactive” each time.

Regarding `CCC1OC(=O)C(O)=C1C` (stereo not drawn), the “odorant receptor agonist call” value in the assay with OR2M4 (Homo sapiens), in the assay with OR2M5 (Homo sapiens) and with OR2M5 D11G was “inactive” in each case.

Consider `Cc1occc(=O)c1OC(=O)C(C)C`, for which the “odorant receptor agonist call” value with OR2M4 (Homo sapiens) is “inactive”.

In the case of `CCC(=O)C=CC1C(C)=CCCC1(C)C` (stereo not drawn), the “odorant receptor agonist call” value with OR2M4 (Homo sapiens) is “inactive”.

On to `CCc1ccc(CC(C)(C)C=O)cc1`, for which, in the assay with OR2M4 (Homo sapiens), the “odorant receptor agonist call” value was “inactive”.

For `CC(CO)CS` (stereo not drawn), the “odorant receptor agonist call” value with OR2M4 (Homo sapiens) and in the assay with OR2M5 (Homo sapiens) was “inactive” throughout.

For `CC(C)CCCC(C)(C)O`, the “odorant receptor agonist call” value in the assay with OR2M4 (Homo sapiens) was “inactive”.

Take `COC1CC2CC1C1CC(C=O)CC21` (stereo not drawn): the “odorant receptor agonist call” value with OR2M4 (Homo sapiens) is “inactive”.

For the molecule `C=CC(C)(CCC=C(C)C)OC(C)=O` (stereo not drawn), the “odorant receptor agonist call” value in the assay with OR2M4 (Homo sapiens) was “inactive”.

For `C=CCOC(=O)COCCC(C)C`, the “odorant receptor agonist call” value with OR2M4 (Homo sapiens) was “inactive”.

`CCCCC1CCC(=O)O1` (stereo not drawn): the “odorant receptor agonist call” value in the assay with OR2M4 (Homo sapiens) is “inactive”.

On to `CC(=O)C=CC1=C(C)CCCC1(C)C`, for which the “odorant receptor agonist call” value with OR2M4 (Homo sapiens) is “inactive”.

As to `CC(=O)c1c(C)c([N+](=O)[O-])c(C(C)(C)C)c([N+](=O)[O-])c1C`, in the assay with OR2M5 (Homo sapiens), the “odorant receptor agonist call” value was “inactive”.

For `CCCCC(S)C(C)CO` (stereo not drawn), the “odorant receptor agonist call” value in the assay with OR2M4 (Homo sapiens) and in the assay with OR2M5 (Homo sapiens) was “inactive” in each case.

On to `CC=CC(=O)C1C(C)=CCCC1(C)C` (stereo not drawn), for which, in the assay with OR2M4 (Homo sapiens), the “odorant receptor agonist call” value is “active”.

For `CC1=C(O)C(=O)OC1C` (stereo not drawn), the “odorant receptor agonist call” value in the assay with OR2M4 (Homo sapiens), with OR2M5 (Homo sapiens) and with OR2M5 D11G was “inactive” each time.

Take `CC(C)=CCCC(C)CC=O` (stereo not drawn): the “odorant receptor agonist call” value in the assay with OR2M4 (Homo sapiens) was “inactive”.

For the molecule `CC(C)(C)C1CCCCC1OCCCCO` (stereo not drawn), the “odorant receptor agonist call” value with OR2M4 (Homo sapiens) was “inactive”.

For the molecule `CCC(S)C(C)CO` (stereo not drawn), the “odorant receptor agonist call” value in the assay on OR2M3 D11N, in the assay on OR2M3 I13L A33G R266H, with OR2M3 I13L A33G, with OR2M3 I13L M144T, with OR2M3 I13L and in the assay with OR2M3 I198V was “active” throughout. Besides, the “odorant receptor agonist call” value in the assay on OR2M3 M144T, in the assay with OR2M3 M302T, in the assay on OR2M3 R266H, with OR2M3 R293S and in the assay with OR2M3 V78I was “active” in each case. Also, the “odorant receptor agonist call” value in the assay with OR2M3 I13L A33G M144T, with OR2M3 I289N, with OR2M3 L63F, with OR2M3 Y259H, in the assay with OR2M4 (Homo sapiens) and in the assay with OR2M5 (Homo sapiens) was “inactive” in each case. Besides, the “odorant receptor agonist call” value in the assay on OR2M5 A156G and in the assay with OR2M5 A160V was “inactive” each time.

As to `CC(C)=CCCC(C)=CCO`, in the assay with OR2M4 (Homo sapiens), the “odorant receptor agonist call” value is “inactive”.

`COc1ccc(C)cc1`: the “odorant receptor agonist call” value in the assay with OR2M4 (Homo sapiens) was “active”.

As to `CCCCCC(S)C(C)CO` (stereo not drawn), the “odorant receptor agonist call” value in the assay with OR2M4 (Homo sapiens) and in the assay with OR2M5 (Homo sapiens) was “inactive” throughout.

Regarding `CCCC(S)CCOC(C)=O` (stereo not drawn), the “odorant receptor agonist call” value in the assay with OR2M4 (Homo sapiens), with OR2M5 (Homo sapiens) and in the assay on OR2M5 D11G was “inactive” each time.

With `CC1CC(C)(c2ccccc2)CO1` (stereo not drawn), the “odorant receptor agonist call” value in the assay with OR2M4 (Homo sapiens) is “inactive”.

Consider `CCC=C(C)C(O)CCCCC` (stereo not drawn), for which the “odorant receptor agonist call” value in the assay with OR2M4 (Homo sapiens) was “inactive”.

Regarding `CC1CCCCCCCCCCCCC(=O)C1` (stereo not drawn), the “odorant receptor agonist call” value with OR2M5 (Homo sapiens) was “inactive”.

With `CCCCCCCCC(OC(C)=O)OC(C)=O`, the “odorant receptor agonist call” value with OR2M4 (Homo sapiens) is “inactive”.

On to `CCCC(C)C(=O)OCC` (stereo not drawn), for which, in the assay with OR2M4 (Homo sapiens), the “odorant receptor agonist call” value is “inactive”.

Regarding `CC(=O)OCc1ccccc1`, the “odorant receptor agonist call” value in the assay with OR2M4 (Homo sapiens) is “inactive”.

As to `CC(CC=O)c1ccc(C(C)(C)C)cc1` (stereo not drawn), the “odorant receptor agonist call” value with OR2M4 (Homo sapiens) was “inactive”.

As to `CC1=NC(C)C(C)S1` (stereo not drawn), the “odorant receptor agonist call” value with OR2M4 (Homo sapiens), with OR2M5 (Homo sapiens) and with OR2M5 D11G was “inactive” each time.

Regarding `Cc1ccc(C(C)C)cc1O`, the “odorant receptor agonist call” value in the assay with OR2M4 (Homo sapiens) is “inactive”.

Take `CC1=CCC2CC1C2(C)C` (stereo not drawn): the “odorant receptor agonist call” value with OR2M4 (Homo sapiens) is “inactive”.
